# Bioassay records from PubChem BioAssay.
# Sampled rows, rich in hits. Any-hit rate of the full collection: about 2.4%.
# SUMO1-SIM PPI: SUMO1-SIM interaction modulation; inhibition, % at 20 µM; SUMO1 binding to a labelled peptide, TR-FRET, 1 h; P63165; actives 0.33% (n = 360,000); AID 602429; in the data active = inhibition above about 37%
# Target sequence (P63165 whole entry, looked up): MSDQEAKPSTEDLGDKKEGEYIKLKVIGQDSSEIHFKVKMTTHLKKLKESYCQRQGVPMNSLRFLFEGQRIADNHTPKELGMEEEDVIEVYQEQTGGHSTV
# DNMT1 inh: inhibitors of human DNMT1; P26358; DNMT1 molecular beacon, Hinp1I cleavage, fluorescence; inhibition (reported as % activation of signal), % at 10 µM; actives 0.83% (n = 360,000); AID 588458; in the data active = inhibition above about 50%
# NadD block: blocks S. aureus nicotinate mononucleotide adenylyltransferase; AID 602399; purified NadD enzyme, colorimetric absorbance read-out; actives 0.78% (n = 360,000); inhibition, % at 20 µM; in the data active = inhibition above about 26%
# Scp1 inh: blocks human Scp-1 phosphatase activity. Q9GZU7. Recombinant Scp1, phosphopeptide, malachite green phosphate absorbance. inhibition, % at 20 µM. actives 0.88% (n = 340,000);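 active = inhibition above about 50% at 20 µM, limit read from the data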;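 note: plate controls were DMSO wells with enzyme for no effect and wells lacking enzyme for full effect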
# Target sequence (Q9GZU7 76-261 limits assumed): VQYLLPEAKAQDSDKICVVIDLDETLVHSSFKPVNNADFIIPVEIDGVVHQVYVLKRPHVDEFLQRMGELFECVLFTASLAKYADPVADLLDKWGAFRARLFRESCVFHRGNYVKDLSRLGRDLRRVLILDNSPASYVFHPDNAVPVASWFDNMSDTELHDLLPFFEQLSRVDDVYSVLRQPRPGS
#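 System: SCP-1 catalytic domain; Reagent: Phospho 17-mer peptide substrate; Doses: one concentration, 20 µM, with 1.0% DMSO; Incubation: 45 min room-temperature reaction, 5 min colour, 30 min stabiliser; Signal: Phosphate-binding colour reagent, absorbance read at 630 nm.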
# STEP inh: inhibitors of human striatal-enriched phosphatase STEP; P54829; recombinant STEP, OMFP fluorogenic substrate, fluorescence; inhibition, % at 20 µM; actives 0.25% (n = 360,000); AID 588621;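 active = inhibition at 20 µM, scaled per plate between control wells, above about 37%, limit read from the data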;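 note: 0% = DMSO with enzyme and substrate and 100% = substrate only without enzyme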
#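 System: STEP (striatal-enriched tyrosine phosphatase) enzyme, cell-free; medium: Bis-Tris pH 6.0 buffer with DTT, detergent; dosing: 20 µM, 1% DMSO; times: reaction 20 min, ambient temperature; detection: fluorescence, 480/540 nm; read-out basis: normalized % inhibition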
# LMPTP inh: LMPTP (human) inhibition; P24666; recombinant LMPTP-A, OMFP fluorogenic substrate, fluorescence intensity; inhibition, % at 20 µM; actives 0.22% (n = 360,000);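 active = compounds that cut the enzyme signal by at least half of the control window in the single-dose screen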;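 note: plate controls were DMSO wells with enzyme plus substrate for no effect and substrate without enzyme for full effect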
# Target sequence (P24666 whole entry, looked up): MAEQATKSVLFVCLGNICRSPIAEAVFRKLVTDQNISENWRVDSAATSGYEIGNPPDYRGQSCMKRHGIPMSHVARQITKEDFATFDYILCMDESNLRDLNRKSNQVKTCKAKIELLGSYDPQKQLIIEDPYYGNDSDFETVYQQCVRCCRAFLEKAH
#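 Test system – LMPTP-A enzyme · Amount – LMPTP-A at 0.625 nM final in the reaction · Buffer or medium – Bis-Tris pH 6.0, DTT, detergent · Reagent – OMFP 400 µM · Doses – single 20 µM dose · Schedule – reaction 50 min, room temperature, dark · Detection – fluorescence intensity of OMFP turnover product · Evaluation – percent inhibition versus substrate-only and uninhibited controls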
# DNMT1 inh conf: DNMT1 inhibition confirmation, single concentration | shares compounds with DNMT1 inh | DNMT1 molecular beacon HinP1I cleavage, fluorescence | inhibition, % at 10 µM | actives 8% (n = 2,300) | AID 602385;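 active = average inhibition of at least 30% in the single-concentration confirmation test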
# DNMT1 interf: shows spectral interference in the DNMT1 beacon assay. DNMT1 molecular beacon spectral interference counterscreen, fluorescence 485/520. actives 1% (n = 2,300). activation (fluorescence interference), % at 10 µM. shares compounds with DNMT1 inh;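 active = activation of at least 30% at 10 µM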;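 note: DNMT1 catalytic domain with a HinP1I cleavage step and a FAM/dabcyl DNA beacon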
# The depositor's hits bear a star; · = no result given.
SMILES,SUMO1-SIM PPI,DNMT1 inh,NadD block,Scp1 inh,STEP inh,LMPTP inh,DNMT1 inh conf,DNMT1 interf
NS(=O)(=O)c1cccc(NC(=O)c2cc(=O)c3ccccc3o2)c1,-24,0,2,-10,0,-4,·,·
Cc1ccccc1NC(=O)COC(=O)c1ccc(S(=O)(=O)N2CCCCCC2)cc1,3,38,14,-5,1,-1,·,·
CC(=O)NC(c1cccc(F)c1)c1nc(-c2cc(F)cc(Cl)c2)cs1 (stereo unspecified),-1,59*,-2,·,0,30,5,7
O=C(c1cc2cc(Cl)ccc2oc1=O)N1CCN(c2ccccn2)CC1,-6,89*,3,0,1,1,-2,2
CCN(CC)S(=O)(=O)c1ccc(N2CCOCC2)c(NC(=O)c2nn(C(C)C)c(=O)c3ccccc23)c1,2,-2,-3,·,2,2,·,·
N#Cc1c(NCCN)nc(NCc2ccccc2)c2c1CCN(Cc1ccccc1)C2,0,77*,30*,22,2,27,3,-2
COC(=O)CN1C(=O)[C@H]2[C@@H](c3ccc(C)o3)N3C(=O)CN(CCO)C(=O)[C@@]3(C)[C@H]2C1=O,10,103*,-3,0,-2,-1,2,4
COc1ccc2nc(-c3ccco3)c(-c3ccco3)nc2c1,44*,98*,9,77*,11,54*,5,2
O=C(Nc1nc2nccc(-c3ccccc3)n2n1)c1ccccc1,29,3,1,-1,1,1,·,·
Cc1cc2ccccc2n2c(SCC(=O)Nc3ccc(S(=O)(=O)N4CCCCC4)cc3)nnc12,5,8,7,-5,-2,1,·,·
CCCCN1C(=O)/C(=C/C=C2/CC(C)(C)CN2C)SC1=S,-142,76*,3,5,-33,17,81*,85*
COc1ccc2cc(/C=N/NC(=O)CSCc3ccc([N+](=O)[O-])cc3)c(Cl)nc2c1,4,64*,5,-8,-2,1,6,1
O=C(CCC(=O)NC1CCCCCCC1)Nc1nnc(C(F)(F)F)s1,2,2,-2,2,-1,2,·,·
CCCCn1c(N)c(N(Cc2ccccc2OC)C(=O)C2=COCCO2)c(=O)[nH]c1=O,9,-2,-3,-5,2,-1,·,·
COc1cc(/C=C2/SC(=O)N(Cc3ccccc3Cl)C2=O)ccc1OCc1ccncc1,0,64*,17,18,-1,0,7,8
Cc1cc(C(F)(F)F)c(C#N)c(SCC(=O)Nc2nc3ccccc3s2)n1,-1,83*,-7,-7,-4,-1,23,11
Cc1nc(NCc2ccc3c(c2)OCO3)c2nnn(Cc3ccccc3)c2n1,6,55*,-4,3,-1,0,3,3
NC1=NC[C@H](Cc2ccc(O)cc2)N1CCc1cc(C(F)(F)F)cc(C(F)(F)F)c1,-17,14,-6,2,-1,-3,·,·
Cc1ccc(CNC(=O)c2ccc(N3CCC4(CC3)CC(c3cccc(Br)c3)=NO4)c(NC(=O)c3ccc(Br)cc3)c2)cc1,-3,6,28,-6,4,1,·,·
O=C1C2C3c4ccccc4C(c4ccccc43)C2c2nc3ccccc3n21 (stereo unspecified),-3,-2,6,3,2,0,·,·
O=C(C[C@H]1C/C=C\C[C@H](NC(=O)OCC2c3ccccc3-c3ccccc32)C(=O)O[C@H](c2ccccc2)CNC1=O)N[C@H](CO)Cc1ccccc1,-2,57*,17,2,-1,-1,6,-4
CN1CCN(C(=O)CCN2C(=O)c3ccccc3C2=O)CC1,-3,51*,-5,-1,-1,0,1,2
COc1ccc(C(C)(C)C)cc1NC(=O)c1ccc2c(c1)SC1=NS(=O)(=O)CCN12,-2,69*,-6,-9,0,-1,0,2
CN(C=[N+](C)C)c1cccc2c1C(=O)c1ccccc1C2=O,-18,62*,6,2,-4,-1,5,6
